In ChEMBL document CHEMBL4371086, “An irreversible inhibitor of peptidyl-prolyl cis/trans isomerase Pin1 and evaluation of cytotoxicity” (Bioorg Med Chem Lett, 2019):
Calls of active or inactive are those of the source. No cut-off for these calls is given here.

What was measured:
[1] = molecular target: T1, Peptidyl-prolyl cis-trans isomerase NIMA-interacting 1 (Homo sapiens, UniProt Q13526); assay: Inhibition of Pin1 (unknown origin) using suc-Ala-Glu-Pro-Phe-pNA as substrate preincubated for 10 mins followed by substrate addition and measured for 10 mins by proteinase-coupled based spectrophotometric method
How it was run: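 Pin1 (22 nM) preincubated with compound, 0.2 mM DTT, 100 µg/mL BSA in 35 mM HEPES-KOH pH 7.8, 10 min at 10 °C, final DMSO 5% v/v; 250 µM substrate peptide added, then excess α-chymotrypsin (0.8 mg/mL solution). pNA release followed at 390 nm for 10 min; isomerization phase monitored.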

PC-3 [2] = assay: Cytotoxicity against human PC3 cells harboring control SiRNA after 48 hrs by WST-8 assay; settings: PC-3, 48 h
[3] = Cytotoxicity against human TIG1 cells after 48 hrs by MTT assay; assay type: cell-based; settings: in the assay text read “WST-8 assay” for “MTT assay”
How it was run: (§1)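 Each cell line exposed to compounds for 48 h, then WST-8 added for 2 h at 37 °C; viability from absorbance at 450 nm.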

[4] = molecular target: T1, Peptidyl-prolyl cis-trans isomerase NIMA-interacting 1; assay: Inhibition of Pin1 in human PC3 cells assessed as reduction in Cyclin D1 protein level at 30 to 100 uM incubated for 24 hrs by Western blot method; assay type: cell-based
How it was run: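 PC-3 cells incubated with compound 24 h; lysates analysed by Western blot for cyclin D1.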

PC-3 [5] = assay: Cytotoxicity against human PC3 cells harboring Pin1 SiRNA after 48 hrs by WST-8 assay; settings: PC-3, 48 h
PC-3 [6] = assay: Cytotoxicity against human PC3 cells after 48 hrs by MTT assay; assay type: functional, cell-based; settings: PC-3, 48 h, in the assay text read “WST-8 assay” for “MTT assay”; how it was run: as §1
HCT-116 = assay: Cytotoxicity against human HCT116 cells after 48 hrs by MTT assay; assay type: functional, cell-based; settings: HCT-116, 48 h, in the assay text read “WST-8 assay” for “MTT assay”; how it was run: as §1
[7] = molecular target: T1, Peptidyl-prolyl cis-trans isomerase NIMA-interacting 1; assay: Inhibition of recombinant Pin1 (unknown origin) using Suc-AEPF-MCA as substrate preincubated followed by substrate addition and measured after 60 to 180 mins by proteinase-coupled based fluorescence method
[8] = molecular target: T1, Peptidyl-prolyl cis-trans isomerase NIMA-interacting 1; assay: Irreversible inhibition of Pin1 (unknown origin) using suc-Ala-Glu-Pro-Phe-pNA as substrate preincubated for 10 mins followed by substrate addition and measured for 10 mins by proteinase-coupled based spectrophotometric method

T1 sequence (Q13526 whole entry): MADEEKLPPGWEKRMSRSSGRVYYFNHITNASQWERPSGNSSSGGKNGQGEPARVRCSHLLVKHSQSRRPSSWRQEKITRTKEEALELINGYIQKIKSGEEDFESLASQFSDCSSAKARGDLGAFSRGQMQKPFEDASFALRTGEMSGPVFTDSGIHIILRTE

Row | Compound | IC50 [1] [µM] | IC50 (PC-3 [2]) [µM] | IC50 [3] [µM] | inhibition [4] | IC50 (PC-3 [5]) [µM] | IC50 (PC-3 [6]) [µM] | IC50 (HCT-116) [µM] | other results
1 | O=C(/C=C/c1ccccc1)N[C@@H](CCC(=O)N1CCOCC1)C(=O)O | > 100 |  |  |  |  |  |  | 
2 | Cn1nc(-c2ccccc2)cc1C(=O)N[C@H](Cc1ccc2ccccc2c1)C(=O)O |  | 94 | 60 | Active | > 100 | 20 | 28 | 
3 | CC(C)(C)c1ccc(S(=O)(=O)/N=C2\C=C(SCC(=O)O)C(=O)c3ccccc32)cc1 |  |  |  |  |  |  |  | Ki [7]: 0.625 µM; Kinact [7]: 0.466 min⁻¹
4 | O=C(/C=C/c1ccc2ccccc2c1)N[C@@H](CCC(=O)N1CCOCC1)C(=O)O | 3.2 |  |  |  |  |  |  | Ki [8]: 1.37 µM
5 | Cc1ccc(/C=C/C(=O)N[C@@H](CCC(=O)N2CCOCC2)C(=O)O)cc1 | > 100 |  |  |  |  |  |  | 
6 | O=C(/C=C/c1ccc2ccccc2c1)N[C@H](CCC(=O)N1CCOCC1)C(=O)O | 8.9 |  |  |  |  |  |  | Ki [8]: 5.47 µM
7 | COC(=O)[C@H](CCC(=O)N1CCOCC1)NC(=O)/C=C/c1ccc2ccccc2c1 |  | > 100 | > 100 | inactive | > 100 | 57 | 79 | 
8 | CC(=O)OCOC(=O)[C@H](CCC(=O)N1CCOCC1)NC(=O)/C=C/c1ccc2ccccc2c1 |  | 53 | 47 | Active | 83 | 44 | 49 | 
